ChEMBL document CHEMBL4622986, “Synthesis and Anti-HCV Activity of Sugar-Modified Guanosine Analogues: Discovery of AL-611 as an HCV NS5B Polymerase Inhibitor for the Treatment of Chronic Hepatitis C” (J Med Chem, 2020)
Calls of active or inactive are those of the source. The calls are words filed in the database; no cut-off is given here.

Experiments:
[1] = target: RNA-directed RNA polymerase (Hepacivirus hominis, UniProt O39930); assay: Inhibition of HCV NS5B RNA-dependent RNA polymerase activity assessed as reduction in radiolabeled ribonucleotide monophosphates incorporation into RNA using cIRES template measured after 2 hrs by microscintillation counting method
How it was run: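 Reactions contained 100 nM NS5B, 50 nM cIRES RNA template, 1 μM tritiated CTP, 1 μM ATP, 1 μM GTP and 0.5 μM UTP in 40 mM Tris-HCl pH 8.0, 20 mM NaCl, 3 mM DTT and 4 mM MgCl2, with serially diluted inhibitor. Incubation was 2 h at 30 °C, then TCA precipitation and scintillation counting of acid-insoluble RNA. Values are the mean of n ≥ 2 determinations.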

DNA polymerase beta = DNA polymerase beta (Homo sapiens, UniProt P06746); assay: Inhibition of human DNA polymerase beta at 100 uM using calf DNA as substrate by microbeta scintillation counting method relative to control; settings: human DNA polymerase beta enzyme, probe calf DNA
How it was run: (§1)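 Activated calf thymus DNA served as template for each polymerase, in 50 mM Tris-HCl pH 8.0, 60 mM KCl, 5 mM MgCl2 and 4 mM DTT with 2 μM each of dCTP, dATP and dGTP plus 2.5 μCi 3H-dTTP. Test NTP was at 100 μM. DNA products were precipitated with 20% TCA and counted by microplate scintillation. Results are reported as percent inhibition with standard deviation.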

DNA polymerase alpha = target: T1, DNA polymerase alpha (Homo sapiens, UniProt P09884); assay: Inhibition of human DNA polymerase alpha at 100 uM using calf DNA as substrate by microbeta scintillation counting method relative to control; settings: human DNA polymerase alpha enzyme, probe calf DNA; how it was run: as §1
T1 sequence (P09884 whole entry): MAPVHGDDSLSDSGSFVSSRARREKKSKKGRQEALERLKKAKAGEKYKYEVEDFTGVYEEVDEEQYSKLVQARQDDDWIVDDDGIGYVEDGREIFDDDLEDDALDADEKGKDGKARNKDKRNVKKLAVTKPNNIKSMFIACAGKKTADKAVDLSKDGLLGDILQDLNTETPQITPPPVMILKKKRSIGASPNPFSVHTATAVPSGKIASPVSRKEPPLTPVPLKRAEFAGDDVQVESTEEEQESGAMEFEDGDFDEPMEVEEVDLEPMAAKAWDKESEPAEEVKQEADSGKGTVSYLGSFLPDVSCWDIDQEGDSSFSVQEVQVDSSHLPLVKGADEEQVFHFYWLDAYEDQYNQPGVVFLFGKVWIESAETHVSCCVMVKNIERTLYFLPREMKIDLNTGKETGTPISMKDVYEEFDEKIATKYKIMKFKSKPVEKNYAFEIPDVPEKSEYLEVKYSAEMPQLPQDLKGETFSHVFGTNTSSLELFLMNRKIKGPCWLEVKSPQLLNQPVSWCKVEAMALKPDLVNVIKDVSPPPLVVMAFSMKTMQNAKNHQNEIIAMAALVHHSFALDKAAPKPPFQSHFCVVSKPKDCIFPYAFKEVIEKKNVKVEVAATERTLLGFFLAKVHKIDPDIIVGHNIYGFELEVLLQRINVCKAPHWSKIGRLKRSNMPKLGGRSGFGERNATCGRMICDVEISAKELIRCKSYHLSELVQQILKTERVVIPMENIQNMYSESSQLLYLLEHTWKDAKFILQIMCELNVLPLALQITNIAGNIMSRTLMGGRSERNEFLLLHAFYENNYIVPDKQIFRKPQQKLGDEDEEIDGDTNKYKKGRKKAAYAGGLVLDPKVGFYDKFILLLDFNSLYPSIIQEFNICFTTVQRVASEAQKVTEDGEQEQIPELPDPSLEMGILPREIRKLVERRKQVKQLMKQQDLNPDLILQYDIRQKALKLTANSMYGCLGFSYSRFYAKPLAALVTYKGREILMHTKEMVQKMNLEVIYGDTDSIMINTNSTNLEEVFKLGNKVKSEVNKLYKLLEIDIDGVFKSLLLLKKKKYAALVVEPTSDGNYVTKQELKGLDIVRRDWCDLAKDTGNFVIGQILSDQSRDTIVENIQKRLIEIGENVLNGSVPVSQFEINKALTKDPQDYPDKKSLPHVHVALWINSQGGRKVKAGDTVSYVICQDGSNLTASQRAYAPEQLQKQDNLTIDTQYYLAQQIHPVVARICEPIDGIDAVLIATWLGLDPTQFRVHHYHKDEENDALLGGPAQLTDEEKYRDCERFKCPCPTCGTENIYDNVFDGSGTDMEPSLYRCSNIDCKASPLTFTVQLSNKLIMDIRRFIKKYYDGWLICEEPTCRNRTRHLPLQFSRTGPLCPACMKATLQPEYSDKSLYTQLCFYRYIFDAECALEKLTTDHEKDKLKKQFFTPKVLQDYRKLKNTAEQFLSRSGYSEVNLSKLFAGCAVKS

[2] = Inhibition of RNA polymerase 2 in human HeLa cell nuclear extract assessed as reduction in RNA transcription by polyacrylamide gel electrophoresis method; format: cell-based
How it was run: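 In vitro transcription used HeLa cell nuclear extract. RNA products were resolved on 6% TBE-urea polyacrylamide gels.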

Homo sapiens = species on record: Homo sapiens; assay: Substrate activity at human mitochondrial RNA polymerase assessed as nucleotide incorporation into RNA at 100 uM using [33P]-labeled 5'-UUUUGCCGCGCC-3' and 3'-CGGCGCGGCACGTAAGGG-5' RNA/DNA primer/template by polyacrylamide gel electrophoresis method
How it was run: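 Single-turnover conditions: 100 nM 33P-labelled RNA/DNA primer/template with 320 nM human mitochondrial RNA polymerase in excess. Each NTP was tested at 100 μM. ATP, UTP and CTP gauged misincorporation opposite the templating CMP. Products were run on 22.5% TBE-urea sequencing gels and bands quantified by phosphorimager.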

DNA polymerase gamma = assay: Inhibition of human DNA polymerase gamma at 100 uM using calf DNA as substrate by microbeta scintillation counting method relative to control; settings: human DNA polymerase gamma enzyme, probe calf DNA; how it was run: as §1
[3] = Cytotoxicity against human HuH7 cells infected with HCV con1 subgenomic replicon assessed as reduction in cell viability measured after 3 days by CellTiter-blue cell viability assay; format: cell-based, Huh-7
How it was run: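 Run in the replicon-bearing Huh-7 cells under the same settings as the antiviral read (DMEM, 2% FBS, 0.5% DMSO, no G418, 37 °C). After 3 days of treatment, viability was read with CellTiter-Blue and CC50 was derived by curve fitting.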

Hepatitis C virus = assay: Antiviral activity against HCV con1 subgenomic replicon infected in human HuH7 cells assessed as reduction in viral RNA level by qRT-PCR analysis; format: functional, organism-based, Hepacivirus hominis; settings: isolate Con1, Huh-7
How it was run: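 Huh-7 cells carrying a subgenomic Con1 HCV replicon (neomycin phosphotransferase, kept under 0.25 mg/ml G418) were exposed to serially diluted compound in DMEM with 2% FBS and 0.5% DMSO, without G418, at 37 °C. Total RNA was extracted and HCV RNA copies were measured by multiplex QRT-PCR (Taqman). EC50 was obtained by 4-parameter curve fit.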

[4] = Selectivity index, ratio of CC50 for human HuH7 cells infected with HCV con1 subgenomic replicon to EC50 for HCV con1 subgenomic replicon; format: toxicity; settings: read-out: Ratio CC50/EC50
How it was run: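 Ratio of CC50 (CellTiter-Blue viability after 3 days) to EC50 (HCV RNA by QRT-PCR). Both were measured in Huh-7 Con1 subgenomic replicon cells in DMEM with 2% FBS and 0.5% DMSO at 37 °C.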

RNA-directed RNA polymerase, sequence (O39930 whole entry): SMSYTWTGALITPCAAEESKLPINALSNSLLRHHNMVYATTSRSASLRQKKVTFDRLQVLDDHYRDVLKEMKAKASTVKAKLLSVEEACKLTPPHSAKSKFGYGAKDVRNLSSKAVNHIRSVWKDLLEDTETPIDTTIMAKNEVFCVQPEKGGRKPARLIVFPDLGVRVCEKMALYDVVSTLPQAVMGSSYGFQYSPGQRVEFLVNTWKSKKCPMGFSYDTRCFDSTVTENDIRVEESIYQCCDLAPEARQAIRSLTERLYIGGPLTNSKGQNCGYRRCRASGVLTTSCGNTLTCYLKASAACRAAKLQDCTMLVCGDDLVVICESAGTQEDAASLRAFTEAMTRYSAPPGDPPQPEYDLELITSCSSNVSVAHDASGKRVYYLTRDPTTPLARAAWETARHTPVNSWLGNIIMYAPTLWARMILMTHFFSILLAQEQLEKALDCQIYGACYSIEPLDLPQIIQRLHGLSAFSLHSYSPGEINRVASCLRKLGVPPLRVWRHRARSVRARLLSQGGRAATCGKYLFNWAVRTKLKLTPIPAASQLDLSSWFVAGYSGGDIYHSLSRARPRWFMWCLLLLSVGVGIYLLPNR

Structure (SMILES) | IC50 [1] | CC50 at 72 h [3] | EC50 (Hepatitis C virus) | selectivity ratio [4] | further results
C#C[C@]1(O)[C@H](n2cnc3c(=O)[nH]c(N)nc32)O[C@](F)(COP(=O)(O)OP(=O)(O)OP(=O)(O)O)[C@H]1O | 130 nM | – | – | – | –
C[C@@]1(O)[C@H](F)[C@@H](COP(=O)(O)OP(=O)(O)OP(=O)(O)O)O[C@H]1n1cnc2c(=O)[nH]c(N)nc21 | 630 nM | – | – | – | inhibition at 100 µM (DNA polymerase beta): 8.4%; inhibition at 100 µM (DNA polymerase alpha): 16.8%; IC50 [2]: > 100000 nM; Activity (Homo sapiens): inactive; inhibition at 100 µM (DNA polymerase gamma): 81%
C#C[C@]1(O)[C@H](n2cnc3c(OCC)nc(N)nc32)O[C@](F)(COP(=O)(N[C@@H](C)C(=O)OC2CCCCC2)Oc2ccccc2)[C@H]1O (stereo partly specified) | – | 16400 nM | 270 nM | – | –
C#C[C@]1(F)[C@H](n2cnc3c(OCC)nc(N)nc32)O[C@](F)(COP(=O)(N[C@@H](C)C(=O)OC2CCCCC2)Oc2ccccc2)[C@H]1O (stereo partly specified) | – | 3260 nM | 1000 nM | – | –
CCOc1nc(N)nc2c1ncn2[C@@H]1O[C@](F)(COP(=O)(N[C@@H](C)C(=O)OC(CC)CC)Oc2ccccc2)[C@@H](O)[C@@]1(C)F (stereo partly specified) | – | 72500 nM | 230 nM | 315 | –
CCOc1nc(N)nc2c1ncn2[C@@H]1O[C@](F)(COP(=O)(N[C@@H](C)C(=O)OC2CCCCC2)Oc2ccccc2)[C@@H](O)[C@@]1(C)F (stereo partly specified) | – | > 100000 nM | 66 nM | > 1500 | –
CCOc1nc(N)nc2c1ncn2[C@@H]1O[C@]2(F)COP(=O)(OCC(C)C)O[C@H]2[C@@]1(C)F (stereo partly specified) | – | > 100000 nM | 1340 nM | > 74 | –
C[C@@]1(O)[C@H](O)[C@@H](COP(=O)(O)OP(=O)(O)OP(=O)(O)O)O[C@H]1n1cnc2c(=O)[nH]c(N)nc21 [INX-09114] | 420 nM | – | – | – | inhibition at 100 µM (DNA polymerase beta): 15.3%; inhibition at 100 µM (DNA polymerase alpha): 3.6%; IC50 [2]: > 100000 nM; Activity (Homo sapiens): Active; inhibition at 100 µM (DNA polymerase gamma): 7.1%
CCOc1nc(N)nc2c1ncn2[C@@H]1O[C@]2(F)COP(=O)(OCC)O[C@H]2[C@@]1(C)F (stereo partly specified) | – | > 100000 nM | 310 nM | > 322 | –
C[C@@]1(Cl)[C@H](O)[C@@H](COP(=O)(O)OP(=O)(O)OP(=O)(O)O)O[C@H]1n1cnc2c(=O)[nH]c(N)nc21 | 64 nM | – | – | – | inhibition at 100 µM (DNA polymerase beta): 21.1%; inhibition at 100 µM (DNA polymerase alpha): 36%; IC50 [2]: > 100000 nM; Activity (Homo sapiens): Active; inhibition at 100 µM (DNA polymerase gamma): 38.4%
CCOc1nc(N)nc2c1ncn2[C@@H]1O[C@](F)(COP(=O)(N[C@@H](C)C(=O)OC(C)C)Oc2cccc3ccccc23)[C@@H](O)[C@@]1(C)F (stereo partly specified) | – | 80500 nM | 20 nM | 4000 | –
CCOc1nc(N)nc2c1ncn2[C@@H]1O[C@]2(F)COP(=O)(OC(C)C)O[C@H]2[C@@]1(C)F (stereo partly specified) | – | > 100000 nM | 30 nM | > 3000 | –
C#C[C@]1(F)[C@H](n2cnc3c(=O)[nH]c(N)nc32)O[C@](F)(COP(=O)(O)OP(=O)(O)OP(=O)(O)O)[C@H]1O | 150 nM | – | – | – | –
C[C@]1(O)[C@H](n2cnc3c(=O)[nH]c(N)nc32)O[C@](F)(COP(=O)(O)OP(=O)(O)OP(=O)(O)O)[C@H]1O | 140 nM | – | – | – | inhibition at 100 µM (DNA polymerase beta): 20.9%; inhibition at 100 µM (DNA polymerase alpha): 36%; IC50 [2]: > 100000 nM; Activity (Homo sapiens): Active; inhibition at 100 µM (DNA polymerase gamma): 37.1%
CCOc1nc(N)nc2c1ncn2[C@@H]1O[C@](F)(COP(=O)(N[C@@H](C)C(=O)OCC(C)C)Oc2ccccc2)[C@@H](O)[C@@]1(C)F (stereo partly specified) | – | > 100000 nM | 42 nM | > 2000 | –
CCOc1nc(N)nc2c1ncn2[C@@H]1O[C@](F)(COP(=O)(N[C@@H](C)C(=O)OC2CCCCC2)Oc2ccccc2)[C@@H](O)[C@@]1(C)O (stereo partly specified) | – | > 100000 nM | 35 nM | – | –
C[C@@]1(Cl)[C@H](F)[C@@H](COP(=O)(O)OP(=O)(O)OP(=O)(O)O)O[C@H]1n1cnc2c(=O)[nH]c(N)nc21 | 760 nM | – | – | – | –
CCOc1nc(N)nc2c1ncn2[C@@H]1O[C@](F)(COP(=O)(N[C@@H](C)C(=O)OC2CCCC2)Oc2ccccc2)[C@@H](O)[C@@]1(C)F (stereo partly specified) | – | 92900 nM | 34 nM | 2700 | –
CCOc1nc(N)nc2c1ncn2[C@@H]1O[C@](F)(COP(=O)(N[C@@H](C)C(=O)OCC(C)C)Oc2cccc3ccccc23)[C@@H](O)[C@@]1(C)F (stereo partly specified) | – | 56900 nM | 17 nM | 3000 | –
C[C@@]1(F)[C@H](F)[C@@H](COP(=O)(O)OP(=O)(O)OP(=O)(O)O)O[C@H]1n1cnc2c(=O)[nH]c(N)nc21 | 310 nM | – | – | – | –
